Measured values: ChEMBL document CHEMBL2346518, “Synthesis and evaluation of nicotinamide derivative as anti-angiogenic agents” (Bioorg Med Chem Lett, 2013)
Activity calls are given as the source filed them.

Assays:
Aorta = assay: Inhibition of VEGF-induced microvessel sprouting around Sprague-Dawley rat aortic rings; type: functional, tissue-based
Summary of the method: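 Aortas from Sprague-Dawley rats cleaned of periadventitial fat and cut into 1–1.5 mm rings. Rings embedded in Matrigel with VEGF ± compound (10, 50, 100 nM); medium alone as control. Sprouts fixed and photographed after 7 days at ×100. Three independent experiments.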

[1] = target: Vascular endothelial growth factor receptor 2 (Homo sapiens) (UniProt P35968); assay: Inhibition of VEGF-induced VEGFR2 in human HUVEC cell assessed as AKT phosphorylation at Ser473 incubated 1 hr prior to VEGF-challenge measured after 30 mins by Western blot analysis
Chain of Vascular endothelial growth factor receptor 2 (Homo sapiens) (P35968 whole entry): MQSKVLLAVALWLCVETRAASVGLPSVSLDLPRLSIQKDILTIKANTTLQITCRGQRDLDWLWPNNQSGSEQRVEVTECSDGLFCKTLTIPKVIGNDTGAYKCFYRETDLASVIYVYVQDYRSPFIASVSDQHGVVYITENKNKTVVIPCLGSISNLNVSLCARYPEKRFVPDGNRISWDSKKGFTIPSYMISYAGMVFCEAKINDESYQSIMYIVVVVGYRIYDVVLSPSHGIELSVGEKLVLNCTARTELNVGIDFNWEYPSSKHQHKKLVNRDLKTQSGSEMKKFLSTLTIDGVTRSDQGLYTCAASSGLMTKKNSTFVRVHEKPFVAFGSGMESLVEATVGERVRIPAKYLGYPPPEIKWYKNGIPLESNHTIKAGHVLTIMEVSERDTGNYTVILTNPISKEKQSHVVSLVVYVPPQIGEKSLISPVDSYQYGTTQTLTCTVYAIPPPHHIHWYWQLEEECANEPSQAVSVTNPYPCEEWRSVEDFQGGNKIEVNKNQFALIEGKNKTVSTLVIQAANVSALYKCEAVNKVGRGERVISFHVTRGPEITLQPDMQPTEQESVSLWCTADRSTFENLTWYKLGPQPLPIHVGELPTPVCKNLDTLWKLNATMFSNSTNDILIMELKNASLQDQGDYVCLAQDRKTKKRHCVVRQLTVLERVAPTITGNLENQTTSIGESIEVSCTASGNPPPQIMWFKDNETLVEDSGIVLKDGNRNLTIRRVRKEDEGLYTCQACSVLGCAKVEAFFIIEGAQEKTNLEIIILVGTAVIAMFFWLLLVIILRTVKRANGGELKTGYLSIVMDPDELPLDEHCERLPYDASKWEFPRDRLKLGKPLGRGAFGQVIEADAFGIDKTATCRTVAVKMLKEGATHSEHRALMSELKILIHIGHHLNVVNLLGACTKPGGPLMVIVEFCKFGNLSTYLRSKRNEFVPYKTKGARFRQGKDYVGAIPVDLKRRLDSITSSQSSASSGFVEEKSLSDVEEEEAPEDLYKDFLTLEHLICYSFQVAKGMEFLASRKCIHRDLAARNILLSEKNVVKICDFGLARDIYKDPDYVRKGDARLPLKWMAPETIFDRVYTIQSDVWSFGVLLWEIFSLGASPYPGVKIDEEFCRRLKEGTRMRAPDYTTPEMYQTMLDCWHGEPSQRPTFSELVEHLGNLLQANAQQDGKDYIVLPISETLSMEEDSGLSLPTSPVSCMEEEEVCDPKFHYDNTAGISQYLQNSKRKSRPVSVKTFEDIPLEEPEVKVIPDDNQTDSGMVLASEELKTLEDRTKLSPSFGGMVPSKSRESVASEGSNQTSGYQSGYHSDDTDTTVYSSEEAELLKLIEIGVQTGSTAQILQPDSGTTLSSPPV
Summary of the method: (§1)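 HUVECs pretreated 1 h with compound (10, 50 or 100 nM), then stimulated with VEGF 10 ng/ml. Phospho-VEGFR2 read at 5 min and phospho-Akt at 30 min by Western blot.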

HUVEC [2] = assay: Inhibition of VEGF-induced human HUVEC cell migration incubated 1 hr prior to VEGF-challenge measured after 24 hrs by wound healing assay; type: functional, cell-based
Summary of the method: (§2)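 Wound made with a scraper in near-confluent HUVECs. Cells pretreated 1 h with compound (10–100 nM), then migration induced with VEGF 10 ng/ml. Wound area photographed after 24 h.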

[3] = target: Vascular endothelial growth factor receptor 2 (Homo sapiens) (UniProt P35968); assay: Inhibition of VEGF-induced VEGFR2 phosphorylation at Tyr1175 in human HUVEC cell incubated 1 hr prior to VEGF-challenge measured after 5 mins by Western blot analysis; summary of the method: as §1
HUVEC [4] = assay: Inhibition of VEGF-induced human HUVEC cell migration at 10 to 100 nM incubated 1 hr prior to VEGF-challenge measured after 24 hrs by wound healing assay; type: functional, cell-based; summary of the method: as §2
HUVEC [5] = assay: Inhibition of VEGF-induced human HUVEC cell proliferation at 10 to 100 nM incubated 1 hr prior to VEGF-challenge measured after 24 hrs by BrdU incorporation assay; type: functional, cell-based
Summary of the method: (§3)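 HUVECs pretreated 1 h with compound (100 nM single point, or 10, 50, 100 nM), then VEGF 10 ng/ml for 24 h. BrdU incorporation detected with anti-BrdU monoclonal antibody and peroxidase secondary, absorbance at 450 nm. Means of three experiments ± SD. ANOVA/Dunnett.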

[6] = target: Vascular endothelial growth factor receptor 2 (Homo sapiens) (UniProt P35968); assay: Inhibition of VEGF-induced VEGFR2 phosphorylation at Tyr1175 in human HUVEC cell incubated 1 hr prior to VEGF-challenge measured after 5 mins by PathScan ELISA
Summary of the method: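 HUVECs given compound (10, 50 or 100 nM) 1 h before 5 min VEGF (10 ng/ml). VEGFR2 Tyr1175 phosphorylation measured by PathScan ELISA. Means of three experiments ± SD. ANOVA with Dunnett's post-hoc test.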

HUVEC [7] = assay: Inhibition of VEGF-induced human HUVEC cell capillary tube formation at 10 to 100 nM incubated prior to VEGF-challenge; type: functional, cell-based
Summary of the method: (§4)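 HUVECs pretreated 1 h with compound, then seeded at 4 to 7 × 10⁴ cells on growth-factor-reduced Matrigel in EBM with or without VEGF 10 ng/ml. Tubular structures photographed after 6 h at ×100. Means of three experiments ± SD. ANOVA/Dunnett.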

HUVEC [8] = assay: Inhibition of VEGF-induced human HUVEC cell capillary tube formation incubated prior to VEGF-challenge; type: functional, cell-based; summary of the method: as §4
HUVEC [9] = assay: Inhibition of VEGF-induced human HUVEC cell migration incubated 1 hr prior to VEGF-challenge measured after 24 hrs by Trans-well assay; type: functional, cell-based
Summary of the method: (§5)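 Boyden chamber with 8 μm pore membrane. HUVECs in upper chamber with compound in 0.1% EBM; VEGF 10 ng/ml in lower chamber. Cells that migrated through the pores counted after 24 h. Means of three experiments ± SD. ANOVA with Dunnett's test.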

HUVEC [10] = assay: Inhibition of VEGF-induced human HUVEC cell proliferation incubated 1 hr prior to VEGF-challenge measured after 24 hrs by BrdU incorporation assay; type: functional, cell-based; summary of the method: as §3
[11] = target: Vascular endothelial growth factor receptor 2 (Homo sapiens) (UniProt P35968); assay: Inhibition of VEGF-induced VEGFR phosphorylation at Tyr1175 in human HUVEC cell at 10 to 100 nM incubated 1 hr prior to VEGF-challenge measured after 5 mins by Western blot analysis; summary of the method: as §1
HUVEC [12] = assay: Inhibition of VEGF-induced human HUVEC cell migration at 10 nM incubated 1 hr prior to VEGF-challenge measured after 24 hrs by Trans-well assay; type: functional, cell-based; summary of the method: as §5
[13] = target: Vascular endothelial growth factor receptor 2 (Homo sapiens) (UniProt P35968); assay: Inhibition of VEGF-induced VEGFR in human HUVEC cell assessed as AKT phosphorylation at Ser473 at 10 to 100 nM incubated 1 hr prior to VEGF-challenge measured after 30 mins by Western blot analysis; summary of the method: as §1

Measured: inhibition

CC(c1ncnc(Cl)c1F)N1CCC(Nc2ncccc2C(=O)Nc2cccc(Cl)c2)CC1 (stereo not given)
active: Aorta Dose-dependent effect | [1] Dose-dependent effect | HUVEC [2] Dose-dependent effect | [3] Dose-dependent effect | HUVEC [4] Dose-dependent effect | HUVEC [5] | [6] Dose-dependent effect | HUVEC [7] | HUVEC [8] Dose-dependent effect | HUVEC [9] Dose-dependent effect | HUVEC [10] Dose-dependent effect | [11] | HUVEC [12] | [13]

O=C(Nc1cccc(Cl)c1)c1cccnc1NC1CCN(Cc2ccccc2)CC1
active: HUVEC [5]
